The source made the active and inactive calls. No cut-off for these calls is given here.
Experiments:
[1] = target: T1, Macrophage migration inhibitory factor (Homo sapiens, UniProt P14174); test: (§1) Inhibition of recombinant human MIF tautomerase activity expressed in Escherichia coli using L-dopachrome methyl ester as substrate incubated for 30 mins prior to substrate addition measured for 3 mins
T1 sequence (P14174 whole entry): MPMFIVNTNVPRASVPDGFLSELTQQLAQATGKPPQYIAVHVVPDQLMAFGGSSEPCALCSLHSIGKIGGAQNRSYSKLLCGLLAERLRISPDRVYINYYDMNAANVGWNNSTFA

[2] = target: T2, Macrophage migration inhibitory factor (Homo sapiens) (UniProt P14174); test: (§2) Inhibition of recombinant MIF (unknown origin)-mediated glucocorticoid overriding activity in LPS-stimulated mouse RAW264.7 cells assessed as inhibition of dexamethasone-induced intracellular TNF-alpha production at 20 uM preincubated for 30 mins followed by LPS challenge measured at 4 hrs by ELISA relative to control; format: cell-based
T2 sequence (whole entry): T1 sequence (P14174 whole entry)
In short: (§3)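 RAW 264.7 cells, 5 × 10^4/well in triplicate, pretreated 30 min with dexamethasone (0.1 μM) plus recombinant MIF (0.2 μM) with or without compound, then stimulated with LPS (0.1 μg/mL). TNF-α in supernatant by sandwich ELISA at 4 h; NO in supernatant by Griess reagent at 16 h. Mean ± SD, n = 3, three independent experiments.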

[3] = target: T2, Macrophage migration inhibitory factor (Homo sapiens); test: as §1
RAW264.7 = test: Antiinflammatory activity in mouse RAW264.7 cells assessed as inhibition of LPS-induced nitrite production at 40 uM after 24 hrs by Griess assay; format: functional, cell-based
In short: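 RAW 264.7 macrophages (DMEM, 5% heat-inactivated FBS, 37 °C, 5% CO2) incubated 24 h with 0.1 μg/mL LPS with or without compound; nitrite in supernatant by Griess reagent. Mean ± SD, n = 3, representative of three independent experiments.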

[4] = target: T2, Macrophage migration inhibitory factor (Homo sapiens); test: Inhibition of recombinant MIF (unknown origin)-induced ERK1/2 phosphorylation in mouse RAW264.7 cells at 20 uM preincubated for 30 mins followed by protein addition measured after 20 mins by Western blot analysis relative to control; format: cell-based
In short: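 RAW 264.7 cells given compound 30 min before MIF (0.1 μg/mL). Lysates taken 20 min after stimulation, separated on 12% SDS-PAGE and immunoblotted for phospho-ERK1/2 and total ERK1/2 (loading control), ECL detection. Densitometry expressed as % of MIF-alone band intensity.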

[5] = target: T2, Macrophage migration inhibitory factor (Homo sapiens); test: as §2, with “intracellular nitric oxide” for “intracellular TNF-alpha”, “at 16” for “at 4”, “by Griess assay” for “by ELISA”; format: cell-based; in short: as §3
[6] = target: T2, Macrophage migration inhibitory factor (Homo sapiens); test: Inhibition of recombinant MIF (unknown origin)-induced mouse RAW264.7 cell chemotactic migration at 20 uM preincubated for 30 mins followed by macrophage addition measured every 15 mins for 4 hrs relative to control
In short: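 Recombinant MIF with or without compound placed in the lower chamber of a CIM-16 plate 30 min before RAW 264.7 cells (20,000/well, serum-free medium) added to the upper chamber. Impedance-based migration on xCELLigence RTCA-DP read every 15 min for 4 h. Heat-inactivated MIF as negative control; % of MIF-alone migration; mean ± SD, n = 3.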

Structure (SMILES)	IC50 [1] [µM]	inhibition [3]	inhibition [4]	other results
O=C(Nc1ccccc1C(=O)O)c1cc(S(=O)(=O)Nc2ccc(F)cc2)ccc1Cl	74.5			
Cc1c(CCC(=O)O)c(=O)oc2cc(OCc3ccccc3Br)ccc12	23.1			
O=C(O)C[C@@H](Cc1ccccc1)c1ccco1	85.6			
COc1ccc(C(=O)O)cc1NC(=S)NC(=O)c1cc2ccccc2o1		Dose-dependent effect	59%	inhibition [2]: 131%; inhibition (RAW264.7): Active; inhibition [5]: 131%
COc1cc(-c2nc3ccccc3s2)cc(Br)c1OCC(=O)O		Dose-dependent effect	55%	inhibition [6]: 83%; inhibition (RAW264.7): Active
COc1ccc2c3c(c(=O)oc2c1OCC(=O)O)CCCC3	25.8			
COc1ccc(-c2cc(C)nc(SCc3cccc(C(=O)O)c3)n2)cc1	45.5			
O=C(O)CCC(=O)Nc1nc(-c2cc3ccccc3oc2=O)cs1	102			
COc1cc(-c2nc3sc4c(c3c(=O)[nH]2)CCCC4)cc(Br)c1OCC(=O)O	22.6			
COC(=O)C[C@H]1CC(c2ccc(O)cc2)=NO1		Dose-dependent effect	Active	fold change (FC) [6]: 2.2; inhibition [2]: 128%; inhibition [5]: 128%
O=C(O)c1cccc(NC(=S)NC(=O)c2ccc(-c3ccccc3)cc2)c1		Dose-dependent effect	43%	inhibition [6]: 52%; inhibition (RAW264.7): Active

— ChEMBL document CHEMBL3259606, “Discovery of novel inhibitors targeting the macrophage migration inhibitory factor via structure-based virtual screening and bioassays” (J Med Chem, 2014)
